From ChEMBL document CHEMBL1151806, “Indolizidine, antiinfective and antiparasitic compounds from Prosopis glandulosa var. glandulosa” (J Nat Prod, 2009)
Calls of active or inactive are those of the source. The calls are words filed in the database; no cut-off is given here.

Assays:
[1] = test system: Plasmodium berghei; test: Antimalarial activity as reduced parasitaemia at day 10 against Plasmodium berghei NK65 infected Swiss Webster mice (Mus musculus) at 10 mg/kg/day intraperitoneal dose for 3 days; format: functional; design: scale not given: the % may be the effect or the level left
How it was run: (§1)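 Peters 4-day suppressive test: male Swiss Webster mice (18–20 g) inoculated ip with 2·10^7 P. berghei NK-65 parasitized red cells. Compound in DMSO:PEG:water (1:3:6) given ip ~2 h post-infection, then once daily for 3 days (days 0–2). 5 mice/group; vehicle-treated control. Giemsa-stained tail blood smears read to day 28. % suppression = 100 − (treated/untreated parasitemia × 100). Cure = no parasitemia until day 28. Mice observed after each dose for signs of toxicity.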

[2] = test system: Plasmodium berghei; test: Antimalarial activity as elimination of parasitaemia at day 28 against Plasmodium berghei NK65 infected Swiss Webster mice (Mus musculus) at 10 mg/kg/day intraperitoneal dose for 3 days; format: functional, organism-based; how it was run: as §1
[3] = test system: Plasmodium berghei; test: Antimalarial activity as reduced parasitaemia at day 17 against Plasmodium berghei NK65 infected Swiss Webster mice (Mus musculus) at 10 mg/kg/day intraperitoneal dose for 3 days; format: functional; design: scale not given: the % may be the effect or the level left; how it was run: as §1
[4] = test system: Plasmodium berghei; test: Antimalarial activity as elimination of parasitaemia at day 28 against Plasmodium berghei NK65 infected Swiss Webster mice (Mus musculus) at 1 mg/kg/day intraperitoneal dose for 3 days; format: functional, organism-based; how it was run: as §1
[5] = test system: Plasmodium berghei; test: Antimalarial activity as reduced parasitaemia at day 17 against Plasmodium berghei NK65 infected Swiss Webster mice (Mus musculus) at 2 mg/kg/day intraperitoneal dose for 3 days; format: functional, organism-based; how it was run: as §1
[6] = test system: Plasmodium berghei; test: Antimalarial activity as reduced parasitaemia at day 17 against Plasmodium berghei NK65 infected Swiss Webster mice (Mus musculus) at 1 mg/kg/day intraperitoneal dose for 3 days; format: functional, organism-based; how it was run: as §1
[7] = test system: Vero; test: Cytotoxicity against african green monkey Vero cells after 48 hrs by neutral red assay; format: cell-based, Chlorocebus sabaeus; details: vero
How it was run: (§2)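 Cells seeded at 25,000/well, incubated 24 h, then exposed to samples for 48 h. Viable cells measured by Neutral Red uptake. IC50 from logarithmic plots of growth inhibition vs concentration. Doxorubicin positive control, DMSO vehicle control.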

[8] = test system: Cryptococcus neoformans; test: Antimicrobial activity against Cryptococcus neoformans ATCC 90113 infected in mouse assessed as […] elimination from brain tissue at 0.0625 mg/kg/day, ip for 5 days; format: functional; details: route intraperitoneal
[9] = test system: Mus musculus; test: Toxicity in Swiss Webster mouse at 1 mg/kg, ip administered once daily for 3 days; format: organism-based; design: dose 1 mg/kg, route intraperitoneal; details: in vivo, 72 h; how it was run: as §1
[10] = test system: Plasmodium berghei; test: Antimalarial activity as reduced parasitaemia against Plasmodium berghei NK65 infected Swiss Webster mice (Mus musculus); format: functional
[11] = test system: Mycobacterium intracellulare; test: Antimicrobial activity against Mycobacterium intracellular ATCC 23068 by alamar blue assay; format: functional, organism-based
How it was run: (§3)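 Samples serially diluted in 20% DMSO/saline, tested in duplicate. Inocula set by OD630: C. albicans RPMI pH 4.5, 1·10^4 CFU/mL; C. neoformans Sabouraud dextrose, 1·10^5; MRSA cation-adjusted Mueller-Hinton pH 7.3, 5·10^5; M. intracellulare 7H9/OADC + 5% Alamar Blue pH 7.3, 2·10^6; A. fumigatus RPMI pH 7.3 + 5% Alamar Blue, 3·10^4. Read at 630 nm or 544ex/590em before and after incubation.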

[12] = test system: Staphylococcus aureus; test: Antimicrobial activity against methicillin-resistant Staphylococcus aureus ATCC 43300 by NCCLS method in presence of 5% human serum; format: functional, organism-based
[13] = test system: Aspergillus fumigatus; test: Antimicrobial activity against Aspergillus fumigatus ATCC 90906 by alamar blue assay in presence of 5% human serum; format: functional, organism-based
[14] = test system: BT-549; test: Cytotoxicity against human BT549 cells after 48 hrs by neutral red assay; format: functional, cell-based; details: BT-549, 48 h; how it was run: as §2
[15] = test system: Candida albicans; test: Antimicrobial activity against Candida albicans ATCC 90028 by NCCLS method in presence of 5% human serum; format: functional, organism-based
[16] = test system: Aspergillus fumigatus; test: Antimicrobial activity against Aspergillus fumigatus ATCC 90906 by alamar blue assay; format: functional, organism-based
How it was run: as §3, with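 “3·10^4.” for “3·10^4. Read at 630 nm or 544ex/590em before and after incubation.”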

[17] = test system: Plasmodium berghei; test: Antimalarial activity as reduced parasitaemia at day 3 against Plasmodium berghei NK65 infected Swiss Webster mice (Mus musculus) at 1 mg/kg/day intraperitoneal dose for 3 days; format: functional; design: scale not given: the % may be the effect or the level left; how it was run: as §1
[18] = test system: Cryptococcus neoformans; test: Antimicrobial activity against Cryptococcus neoformans ATCC 90113 by NCCLS method in presence of 5% human serum; format: functional, organism-based
[19] = test system: Plasmodium falciparum; test: Antimalarial activity after 72 hrs against […] Plasmodium falciparum D6 by pLDH activity; format: functional, organism-based; details: D6, 72 h
How it was run: (§4)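 P. falciparum-infected red cells (2% parasitemia, 2% hematocrit) in RPMI-1640 with 10% human serum and 60 μg/mL amikacin, exposed to serial sample concentrations. Gassed with 90% N2/5% O2/5% CO2, incubated 37 °C for 72 h. Parasite LDH activity read colorimetrically with Malstat reagent.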

[20] = test system: Leishmania donovani; test: Antileishmanial activity against Leishmania donovani promastigotes after 48 hrs by alamar blue assay; format: functional, organism-based
[21] = test system: Mycobacterium intracellulare; test: Antimicrobial activity against Mycobacterium intracellular ATCC 23068 by alamar blue assay in presence of 5% human serum; format: functional, organism-based
[22] = test system: Plasmodium berghei; test: Antimalarial activity as reduced parasitaemia at day 3 against Plasmodium berghei NK65 infected Swiss Webster mice (Mus musculus) at 2 mg/kg/day intraperitoneal dose for 3 days; format: functional; design: scale not given: the % may be the effect or the level left; how it was run: as §1
[23] = test system: Candida albicans; test: Antimicrobial activity against Candida albicans ATCC 90028 by NCCLS method; format: functional, organism-based
How it was run: as §3, with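 “3·10^4.” for “3·10^4. Read at 630 nm or 544ex/590em before and after incubation.”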

[24] = Toxicity in RBC assessed as hemolysis; format: cell-based; details: Erythrocyte
[25] = test system: Vero; test: Cytotoxicity against african green monkey Vero cells; format: cell-based; details: Chlorocebus sabaeus; how it was run: as §2
[26] = test system: LLC-PK1; test: Cytotoxicity against pig LLC-PK1 cells after 48 hrs by neutral red assay; format: cell-based, Sus scrofa; details: llc-pk1; how it was run: as §2
[27] = test system: Plasmodium berghei; test: Antimalarial activity as reduced parasitaemia at day 10 against Plasmodium berghei NK65 infected Swiss Webster mice (Mus musculus) at 1 mg/kg/day intraperitoneal dose for 3 days; format: functional; design: scale not given: the % may be the effect or the level left; how it was run: as §1
[28] = test system: Staphylococcus aureus; test: Antimicrobial activity against methicillin-resistant Staphylococcus aureus ATCC 43300 by NCCLS method; format: functional, organism-based
How it was run: as §3, with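 “3·10^4.” for “3·10^4. Read at 630 nm or 544ex/590em before and after incubation.”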

[29] = test system: KB; test: Cytotoxicity against human KB cells after 48 hrs by neutral red assay; format: functional, cell-based; how it was run: as §2
[30] = test system: Plasmodium berghei; test: Antimalarial activity as elimination of parasitaemia at day 28 against Plasmodium berghei NK65 infected Swiss Webster mice (Mus musculus) at 2 mg/kg/day intraperitoneal dose for 3 days; format: functional, organism-based; how it was run: as §1
[31] = test system: SK-MEL; test: Cytotoxicity against human SK-MEL cells after 48 hrs by neutral red assay; format: functional, cell-based; how it was run: as §2
[32] = test system: Cryptococcus neoformans; test: Antimicrobial activity against Cryptococcus neoformans ATCC 90113 by NCCLS method; format: functional, organism-based
How it was run: as §3, with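 “3·10^4.” for “3·10^4. Read at 630 nm or 544ex/590em before and after incubation.”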

[33] = test system: Plasmodium falciparum; test: Antimalarial activity after 72 hrs against chloroquine-resistant Plasmodium falciparum W2 by pLDH activity; format: functional, organism-based; details: W2, 72 h; how it was run: as §4

CCO[C@H]1O[C@@H]2O[C@@]3(C)CC[C@H]4[C@H](C)CC[C@@H]([C@H]1C)[C@@]24OO3 [ARTEMOTIL]
Activity [1]: 100% | Activity [2]: Active | Activity [3]: 100%

C[C@@H]1N[C@H](CCCCCCCCCCc2cc(CCCCCCCCCC[C@@H]3CC[C@H](O)[C@@H](C)N3)c3[n+](c2)CCC3)CC[C@H]1O.[Cl-] [PROSOPILOSIDINE]
Activity [4]: inactive | Activity [5]: inactive | Activity [6]: inactive | IC50 [7]: Not Active | Activity [8]: 76% | Activity [9]: Non-toxic | ED50 [10]: 2 mg/kg | IC50 [11]: 0.9 µg/mL | MBC [11]: 20 µg/mL | Activity [12]: Active | Activity [13]: Active | IC50 [14]: 8.75 µg/mL | Activity [15]: Active | MFC [16]: inactive | MIC ([16]; Aspergillus fumigatus, ATCC 90906): 5 µg/mL | IC50 ([16]; Aspergillus fumigatus, ATCC 90906, read-out: IC50): 3 µg/mL | Activity [17]: 48% | Activity [18]: Active | IC50 [19]: 0.039 µg/mL | IC50 [20]: 0.7 µg/mL | IC90 [20]: 1.9 µg/mL | Activity [21]: Active | Activity [22]: 48% | MFC [23]: inactive | MIC [23]: inactive | IC50 ([23]; Candida albicans, ATCC 90028, read-out: IC50): 15 µg/mL | IC50 [24]: 16 µg/mL | IC50 [25]: > 23.8 µg/mL | IC50 [26]: Not Active | Activity [27]: 40.5% | IC50 [28]: 0.35 µg/mL | MBC [28]: 5 µg/mL | MIC [28]: 1.25 µg/mL | IC50 [29]: 7.5 µg/mL | Activity [30]: inactive | IC50 [31]: 4.5 µg/mL | IC50 [32]: 0.4 µg/mL | MIC [32]: 0.63 µg/mL | IC50 [33]: 0.095 µg/mL
